Source: PubChem BioAssay
Rows were chosen to be rich in hits. Some 2.5% of all compounds tested hit in one or more screens of this group.
HKDC1 inh – inhibitors of human hexokinase HKDC1; recombinant HKDC1, G6PDH/diaphorase resazurin coupled fluorescence; inhibition, % at 20 µM; 340,000 compounds, 0.16% hits; AID 493160;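 active = inhibition above about 35% when tested at 20 µM, limit read from the data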;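 also: plate controls were DMSO wells with enzyme for no effect and DMSO wells lacking enzyme for full effect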
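Material: recombinant HKDC1 hexokinase; Amount: HKDC1 at 5 µg/mL; Medium: Tris pH 8.0 buffer with MgCl2, Tween-20, BSA, BME; Schedule: 90 min reaction incubation at room temperature, dark; Technique: coupled resazurin fluorescence, excitation 525 nm, emission 613 nm.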
PGE2 EP2 inh – inhibitors of human EP2 prostaglandin E2 receptor. P43116. C6 glioma cells expressing human EP2, cAMP TR-FRET; cells stimulated with saturating PGE2. inhibition, % at 25 µM. 260,000 compounds, 0.52% hits. AID 1422;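 active = percent inhibition above 40 after rounding to a whole number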;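 also: rat C6 glioma host cells with rolipram phosphodiesterase inhibitor present; the protocol text gives 20 µM as final concentration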
Target sequence (P43116 whole entry, looked up): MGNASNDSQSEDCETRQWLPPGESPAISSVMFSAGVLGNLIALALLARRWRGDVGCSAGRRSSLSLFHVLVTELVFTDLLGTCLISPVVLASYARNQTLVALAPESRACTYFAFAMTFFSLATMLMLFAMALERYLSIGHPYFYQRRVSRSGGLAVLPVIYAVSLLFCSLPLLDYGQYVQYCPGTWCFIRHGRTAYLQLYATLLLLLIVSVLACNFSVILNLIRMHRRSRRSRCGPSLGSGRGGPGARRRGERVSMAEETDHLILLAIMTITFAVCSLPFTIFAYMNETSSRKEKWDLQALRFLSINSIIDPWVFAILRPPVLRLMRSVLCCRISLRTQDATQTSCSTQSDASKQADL
PHOSPHO1 inh – PHOSPHO1 (human) inhibition; Q8TCT1; recombinant PHOSPHO1, absorbance phosphatase assay; inhibition, % at 13.3 µM; 290,000 compounds, 1.1% hits; AID 1565; in the data active = inhibition above about 60%
Target sequence (Q8TCT1 whole entry, looked up): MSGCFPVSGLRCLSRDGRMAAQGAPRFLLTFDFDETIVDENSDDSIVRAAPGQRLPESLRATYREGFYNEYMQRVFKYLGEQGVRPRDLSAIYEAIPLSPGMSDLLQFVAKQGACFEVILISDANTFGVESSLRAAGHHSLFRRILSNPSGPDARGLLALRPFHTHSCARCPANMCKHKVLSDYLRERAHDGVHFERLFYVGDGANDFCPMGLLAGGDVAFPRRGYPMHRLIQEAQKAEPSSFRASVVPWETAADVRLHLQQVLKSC
Tb hexokinase – T. brucei hexokinase 1 inhibition | inhibition, % at 10 µM | recombinant TbHK1, G6PDH-coupled NADH A340 | 220,000 compounds, 0.11% hits;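 active = inhibition of 50% or more in the single-dose primary screen; inactive = inhibition below 50%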
PfGluPho inh – PfG6PD (Plasmodium falciparum) enzyme inhibition; inhibition, % at 20 µM; 350,000 compounds, 0.78% hits; PfGluPho enzyme, NADPH resazurin-diaphorase fluorescence; AID 504690;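 active = inhibition reaching at least a set limit at 20 µM in the primary screen, cut at about 59% in these data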;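 also: 0% = DMSO wells with substrate and 100% = DMSO wells lacking glucose-6-phosphate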
EP2 modulator – modulators of human EP2 prostaglandin E2 receptor; P43116; EP2-expressing cells, cAMP HTRF FRET, PGE2 co-stimulation; induction, % at 25 µM; 260,000 compounds, 0.83% hits; AID 940;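 active = compounds whose cAMP rise, as percent of the full-agonist control response, exceeds 60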;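 also: rat C6 glioma line stably carrying human EP2 under a CMV promoter; the protocol text gives 20 µM as final concentration; 100% = response of wells given 1 µM PGE2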
Numbers without * were called inactive; · = not tested or not shown.

SMILES | HKDC1 inh | PGE2 EP2 inh | PHOSPHO1 inh | Tb hexokinase | PfGluPho inh | EP2 modulator
CCN(CC)c1ccc(CN2CCc3nc(N4CCCC(C)C4)[nH]c(=O)c3C2)c(O)c1 (stereo not drawn) | · | 10.8 | · | · | · | -54.1
O=C(Nc1cccc(-c2cn3ccccc3n2)c1)c1cccc(Cl)c1 | -4.4 | 61.1* | -11.3 | -4.2 | -11.1 | -14.1
COC(=O)C(C)Sc1ccc2nnc(-c3ccc(F)cc3)n2n1 (stereo not drawn) | -4.3 | 9.8 | 64.6* | -1.6 | -11.3 | -28.7
Cc1ccccc1CSc1ncnc2ccccc12 | -0.5 | 13.0 | -22.9 | 16.4 | 8.2 | 62.4*
Cc1ccc2nc(SCC(=O)Nc3ccc(N(C)C)cc3)c(C#N)cc2c1 | · | 13.2 | · | · | · | -34.9
CN(C)CCNC(=O)c1cccs1 | · | 5.4 | · | · | · | -29.0
CC(=O)Oc1cccc(N2C(=O)c3ccc(C(=O)O)cc3C2=O)c1 | 4.8 | 10.1 | 8.7 | -1.5 | -27.4 | 19.5
COc1cc(CNc2ccccc2SC)ccc1O | 0.8 | 9.3 | 72.1* | -3.0 | 38.5 | 4.1
CN(c1ccccc1)S(=O)(=O)c1nnc(NC(=O)C2CCCCC2)s1 | -6.0 | · | 70.0* | · | 2.4 | ·
Cc1cc(SCC(=O)N/N=C/c2ccc(O)c(O)c2)c(C)cc1Br | 2.2 | 49.5* | -2.7 | 0.2 | -10.3 | -32.9
Cc1ccc(/C=N/Nc2cccc3cccnc23)c(O)c1 | 8.4 | 3.5 | 97.5* | -5.6 | 19.7 | 15.0
CC(=O)c1cccc(S(=O)(=O)N(Cc2cc3cc4c(cc3[nH]c2=O)OCO4)C2CCCC2)c1 | · | 6.2 | · | · | · | -25.4
COCc1n[nH]c(=S)n1-c1ccccc1 | 4.1 | 8.3 | 64.4* | -0.1 | 21.8 | 8.2
Cc1ccc(OCC(=O)Nc2ccc(N(C)C)cc2)cc1 | 9.2 | 11.2 | 80.8* | -0.8 | 13.5 | 2.0
Cc1ccccc1CCN(Cc1cc2cccc(C)c2[nH]c1=O)Cc1nnnn1Cc1ccco1 | · | 8.8 | · | · | · | 1.9
Cc1ccc(Cl)cc1Nc1nc(-c2sc(NC(=O)C(C)(C)C)nc2C)cs1 | 0.0 | 6.6 | 72.0* | -10.2 | 0.9 | -1.4
COc1cc(OC)cc(-c2nnc(NC(=O)c3ccc4c(c3)OCCO4)o2)c1 | -9.0 | · | 62.9* | · | -18.7 | ·
CCc1nc(SCC(=O)Nc2ccc(N(C)C)cc2)c2c(C)c(C)sc2n1 | · | 10.2 | · | · | · | -2.1
CCC(=O)Nc1ccc(N2CCN(C(=O)c3ccc(C)cc3)CC2)cc1 | · | 13.3 | · | · | · | -34.9
O=C1S/C(=C/c2ccc(N3CCOCC3)o2)C(=O)N1Cc1ccc(F)cc1 | -1.4 | 4.3 | -80.6 | -4.7 | 43.6 | -7.6
CCn1c(COc2ccc(Cl)cc2)nnc1SCC(=O)Nc1cccc2ccccc12 | · | 14.8 | · | · | · | -25.4
O=C(c1cccs1)N1CCC[C@H]1Cn1nc(-c2cccs2)ccc1=O | · | 8.8 | · | · | · | -18.5
CCCc1c(C(=O)N/N=C/c2cccc3ccccc23)nnn1-c1nonc1N | 6.5 | · | 61.6* | · | 1.4 | ·
Cc1nn2c(N3CCC(O)CC3)c3c(nc2c1-c1ccc(F)cc1)CCC3 | · | · | · | · | · | -41.0
CCOC(=O)C1(Cc2cccc(F)c2)CCN(C(=O)c2ccoc2C)CC1 | -10.6 | -0.3 | 62.8* | -5.2 | -6.3 | -7.2
SMILES | HKDC1 inh | PGE2 EP2 inh | PHOSPHO1 inh | Tb hexokinase | PfGluPho inh | EP2 modulator
Nc1cc(S(N)(=O)=O)ccc1SSc1ccc(S(N)(=O)=O)cc1N | · | 59.6* | · | · | · | -7.7
COc1ccc(-n2c(COc3ccc(C)cc3)nnc2SCc2ccc(C#N)cc2)cc1 | 15.9 | 1.0 | 73.4* | 7.0 | 10.8 | 25.0
COc1ccc(N2CCN(C(=O)CN(c3ccc(OC)cc3OC)S(C)(=O)=O)CC2)cc1 | · | 8.7 | · | · | · | -33.3
Oc1ccccc1OCc1nc2ccccc2s1 | -6.6 | 7.1 | 38.9 | 7.5 | 27.6 | -24.2
CCCCn1c(-c2csc3c2CCC(C)C3)n[nH]c1=S (stereo not drawn) | 0.6 | 5.0 | 84.1* | 8.7 | 10.2 | 40.9
CCN(CC)c1nc(C)nc2c1sc(=S)n2C | -4.2 | 7.6 | 8.4 | -15.9 | 1.2 | 58.0
C=C(C)Cn1c(SCCC)nc2c1c(=O)[nH]c(=O)n2C | · | 11.2 | · | · | · | 28.2
O=C(NNS(=O)(=O)c1ccccc1)c1ccc([N+](=O)[O-])cc1 | 5.0 | · | -10.7 | · | -19.4 | ·
O=C(O)c1ccc(-c2ccc3ccccc3c2)s1 | · | 13.9 | · | · | · | -106.0
CC(C)(C)c1nn(-c2ccc(F)cc2)c2[nH]c(=O)c(CNCC3COCCO3)cc12 (stereo not drawn) | · | 9.6 | · | · | · | -1.8
COc1cccc(-c2c(C(=O)N/N=C/c3cccs3)nnn2-c2nonc2N)c1 | 11.1 | · | -12.1 | · | 59.1* | ·
COc1ccc(OC)c(C(=O)C(=O)c2cc(OC)ccc2OC)c1 | -2.0 | · | · | · | -2.7 | ·
O=C(CN1C(=O)c2cccc3cccc1c23)Nc1ccccc1C(=O)NC1CCCCC1 | · | 10.3 | · | · | · | 76.1*
COc1ccc(C(=O)Nc2nc(-c3ccc(C)c(C)c3)cs2)cc1OC | · | 12.9 | · | · | · | -93.7
Clc1ncccc1-c1nc2ccccc2s1 | 15.5 | 4.8 | 61.2* | -6.0 | -2.5 | -29.5
CCc1ccc2[nH]cc(C(=O)NCCOC)c(=O)c2c1 | · | 11.0 | · | · | · | -12.0
COc1ccc(OC)c(N(CC(=O)Nc2ccc3c(c2)OCO3)S(=O)(=O)c2ccccc2)c1 | 5.2 | 5.4 | -10.0 | 2.5 | 35.6 | 14.9
O=C(CN1CCC(c2nc3ccccc3s2)CC1)Nc1cccc(Cl)c1 | · | 13.3 | · | · | · | -91.0
CCC(CC)NC(=O)c1ccc(NS(=O)(=O)c2ccc3[nH]c(=O)[nH]c3c2)cc1 | -0.1 | · | 4.5 | · | 15.6 | ·
COc1ccc(CC(=O)NNC(=S)Nc2ccc(Br)cc2)cc1 | -6.4 | 6.9 | 97.6* | 44.2 | -14.2 | -18.3
CCOC(=O)c1ccc(NS(=O)(=O)c2ccc3[nH]c(=O)[nH]c3c2)cc1 | 3.1 | 0.2 | 63.2* | 1.2 | 36.7 | -14.6
CN1CC(c2ccccc2)C2(SC(=S)N(Cc3ccco3)C2=O)C12C(=O)Nc1ccccc12 (stereo not drawn) | -1.0 | 8.7 | 11.5 | -3.7 | 10.6 | 60.6*
Cc1ccc2c(c1)c1nnc(SCC(N)=O)nc1n2C | · | 9.2 | · | · | · | -35.7
COc1cc(OC)cc(C(=O)N2CCC(C(=O)Nc3cccc(Cl)c3)CC2)c1 | · | 6.8 | · | · | · | -33.8
CC(=O)NNC(=O)CSc1nnc(-c2cccnc2)n1-c1ccc(Cl)cc1 | · | 7.7 | · | · | · | 13.3
SMILES | HKDC1 inh | PGE2 EP2 inh | PHOSPHO1 inh | Tb hexokinase | PfGluPho inh | EP2 modulator
O=Cc1cccc(Oc2ncccn2)c1 | -2.4 | 4.6 | -7.9 | 2.8 | 7.4 | 36.8
Cc1cc2nc(SCC(=O)N(C)C)c3c(c2cc1C)CCCC3 | -4.2 | 13.3 | 18.4 | -5.3 | 4.0 | 61.6*
COc1ccc(Cl)cc1-n1c(N)c(C(N)=O)sc1=S | 4.1 | 7.0 | 99.9* | -16.5 | 36.4 | 1.0
CCCCn1c(-c2csc(CC)c2)n[nH]c1=S | 18.2 | 0.7 | 14.1 | -2.2 | 10.6 | 39.3
COc1ccc(OC)c(CCNC(=O)Cn2sc3nc(C)cc(C)c3c2=O)c1 | · | 111.7* | 26.6 | -1.9 | · | -54.0
COc1ccc(C2C(C(=O)Nc3ccccc3C)=C(C)NC3=C2C(=O)CCC3)cc1OC (stereo not drawn) | · | 12.8 | · | · | · | -6.3
COc1ccc(CC(=O)Nc2cccc(-c3csc(C)n3)c2)cc1 | -6.0 | 11.4 | 12.5 | -5.6 | -3.7 | -30.6
